Consider 6 molecules from PMC4696769 (Biochemistry, 2015).

By kcat is commonly meant the maximal rate divided by the concentration of active sites. As a reminder, the Kd is a measure of binding affinity in units of concentration. A lower Kd goes with a tighter complex.

Series [1] addresses T1, WT AKR1D1 (Homo sapiens, UniProt P51857). Put plainly: Steady-state kinetic analysis of steroid reduction. The format is biochemical. Conditions: for kcat: pH 7.0, 37 °C, 7.2 μM NADPH; for Ki: Ki (substrate inhibition; dissociation constant for substrate from the E-NADP+ complex).
Series [2] addresses T1, WT AKR1D1. Put plainly: Multiple turnover reactions, stopped-flow transient kinetics. The format is biochemical. Conditions: 10 mM potassium phosphate buffer, pH 7, 37 °C. In a few lines:
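Multiple-turnover reactions in stopped-flow. […] Both solutions in 10 mM KPi pH 7.0 with 4% acetonitrile at 37 °C. […] At least three traces averaged, fit to a linear or burst-plus-linear equation giving pseudo-first-order kburst and […] kss.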

Series [3] deals with T2, P133R AKR1D1 (Homo sapiens, UniProt P51857, P133R). Put plainly: Steroid binding, quenching of energy transfer band of E·NADPH complex.
Series [4] concerns the target T1, WT AKR1D1. The description is as above.
Series [5] concerns the target T2, P133R AKR1D1. Description: Multiple turnover reactions, stopped-flow transient kinetics. It counts as biochemical. Conditions: 10 mM potassium phosphate buffer, pH 7, 37 °C.
Series [6] has as its target T2, P133R AKR1D1. Put plainly: Steady-state kinetic analysis of steroid reduction. Conditions: for kcat: P133R.
In series [7] the target is T2, P133R AKR1D1. Put plainly: Cofactor binding, quenching of intrinsic protein fluorescence. Conditions: pH 7.0, 37 °C.
In series [8] the target is T1, WT AKR1D1. Described as above. Conditions: pH 7.0, 37 °C.
Series [9] concerns the target T2, P133R AKR1D1. Put plainly: Ligand chase experiment of cofactor. It counts as binding.
The target in series [10] is T1, WT AKR1D1. Description: Ligand chase experiment of cofactor. It counts as binding. Conditions: pH 7.0, 37 °C.
Substrate in series [11]: CC(C)CCC[C@@H](C)[C@H]1CC[C@H]2[C@@H]3[C@H](O)CC4=CC(=O)CC[C@]4(C)[C@H]3CC[C@]12C
Description: purified protein, by the assay type. Conditions: other: P133R, pH 7.0, 37.0 °C.

“And” between values parts separate entries of the source, which are not always exact repeats. Identical values can stand only once.

T1 sequence (P51857 whole entry): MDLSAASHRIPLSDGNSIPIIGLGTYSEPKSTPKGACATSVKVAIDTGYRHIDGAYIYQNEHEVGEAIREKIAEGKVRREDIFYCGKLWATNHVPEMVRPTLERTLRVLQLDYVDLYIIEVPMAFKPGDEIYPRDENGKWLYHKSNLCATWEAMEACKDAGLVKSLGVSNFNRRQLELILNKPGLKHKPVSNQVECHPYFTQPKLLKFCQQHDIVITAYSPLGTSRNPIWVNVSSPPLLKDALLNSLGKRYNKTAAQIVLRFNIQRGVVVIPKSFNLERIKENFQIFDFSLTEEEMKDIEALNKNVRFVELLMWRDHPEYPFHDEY

For `CC(C)CCC[C@@H](C)[C@H]1CC[C@H]2[C@@H]3[C@H](O)CC4=CC(=O)CC[C@]4(C)[C@H]3CC[C@]12C` [7α-hydroxycholest-4-en-3-one], the kcat at WT AKR1D1 [1] (10 mM KPi) was 0.017 ± 0.001 s⁻¹; at WT AKR1D1 [1] (100 mM KPi), 0.020 ± 0.002 s⁻¹; at P133R AKR1D1 [6] (10 mM KPi), 0.0017 ± 0.0001 s⁻¹; on P133R AKR1D1 [6] (100 mM KPi, apparent value, enzyme not saturated with NADPH) it was 0.0030 ± 0.0005 s⁻¹. The Ki on WT AKR1D1 [1] (10 mM KPi) was 55 ± 14 µM; at WT AKR1D1 [1] (100 mM KPi) it was 46 ± 18 µM; at P133R AKR1D1 [6] it was 51 ± 27 µM. In addition, the results for the kss on WT AKR1D1 [2] and at P133R AKR1D1 [5] were 0.010 ± 0.002 s⁻¹ and 0.004 ± 0.001 s⁻¹, respectively. Further, the figures for the Kd on P133R AKR1D1 [3] and on WT AKR1D1 [4] were 13.6 ± 1.9 µM and 2.2 ± 0.3 µM, respectively. Moreover, the “kcat WT/P133R” value on P133R AKR1D1 [6] (10 mM KPi) amounted to 10; on P133R AKR1D1 [6] (100 mM KPi), 6.7. Also, at P133R AKR1D1 [6] (100 mM KPi), the “kcat/Km WT/P133R (fold decrease in catalytic efficiency)” value is 13 and 13.3.

`CC(C)(C)NC(=O)[C@H]1CC[C@H]2[C@@H]3CC[C@H]4NC(=O)C=C[C@]4(C)[C@H]3CC[C@]12C` [finasteride]: the dissociation constant Kd on P133R AKR1D1 [3] worked out at 14.2 ± 1.3 µM; at WT AKR1D1 [4], 3.7 ± 0.2 µM.

On to `NC(=O)c1ccc[n+]([C@@H]2O[C@H](COP(=O)([O-])OP(=O)(O)OC[C@H]3O[C@@H](n4cnc5c(N)ncnc54)[C@H](OP(=O)(O)O)[C@@H]3O)[C@@H](O)[C@H]2O)c1` [NADP^+], for which the Kd at P133R AKR1D1 [7] (10 mM KPi) was 0.08 ± 0.006 µM; at P133R AKR1D1 [7] (100 mM KPi), 27.1 ± 1.3 µM; on WT AKR1D1 [8] (10 mM KPi) it was 0.0043 ± 0.0006 µM; at WT AKR1D1 [8] (100 mM KPi) it was 0.237 ± 0.005 µM. For the same molecule, the “koff (rate of NADP+ release)” value on P133R AKR1D1 [9] (10 mM KPi) is 8.9 ± 0.2 s⁻¹; on P133R AKR1D1 [9] (100 mM KPi, too fast for instrument (dead time ~1.8 ms)), >50 s⁻¹; on WT AKR1D1 [10] (10 mM KPi), 0.164 ± 0.007 s⁻¹; at WT AKR1D1 [10] (100 mM KPi) it was 0.28 s⁻¹ and 0.276 ± 0.008 s⁻¹.

In the case of `NC(=O)C1=CN([C@@H]2O[C@H](COP(=O)(O)OP(=O)(O)OC[C@H]3O[C@@H](n4cnc5c(N)ncnc54)[C@H](O)[C@@H]3O)[C@@H](O)[C@H]2O)C=CC1` [NADH], the Kd on P133R AKR1D1 [7] (10 mM KPi) turned out to be 28.4 ± 1.9 µM; on P133R AKR1D1 [7] (100 mM KPi), 34.5 ± 3.8 µM; at WT AKR1D1 [8] (10 mM KPi), 24.8 ± 1.7 µM; on WT AKR1D1 [8] (100 mM KPi) it was 34.8 ± 3.5 µM.

Regarding `C[C@]12CCC(=O)C=C1CC[C@@H]1[C@@H]2C(=O)C[C@@]2(C)[C@H]1CC[C@]2(O)C(=O)CO` [cortisone], the kss on WT AKR1D1 [2] is 0.048 ± 0.001 s⁻¹; on P133R AKR1D1 [5], 0.040 ± 0.001 s⁻¹. Besides, the “reduction in Kd versus 7α-hydroxycholest-4-en-3-one” value on WT AKR1D1 [4] (WT) is reported as 4 fold.

B1: P133R AKR1D1 (Homo sapiens; P133R) (protein)
chain: MDLSAASHRIPLSDGNSIPIIGLGTYSEPKSTPKGACATSVKVAIDTGYRHIDGAYIYQNEHEVGEAIREKIAEGKVRREDIFYCGKLWATNHVPEMVRPTLERTLRVLQLDYVDLYIIEVPMAFKPGDEIYRRDENGKWLYHKSNLCATWEAMEACKDAGLVKSLGVSNFNRRQLELILNKPGLKHKPVSNQVECHPYFTQPKLLKFCQQHDIVITAYSPLGTSRNPIWVNVSSPPLLKDALLNSLGKRYNKTAAQIVLRFNIQRGVVVIPKSFNLERIKENFQIFDFSLTEEEMKDIEALNKNVRFVELLMWRDHPEYPFHDEY
For B1, the Km is 2.4 ± 0.7 (WT/P133R 0.42) μM in series [11] (10 mM KPi) and 1.0 ± 0.4 (WT/P133R 0.5) μM in [11] (100 mM KPi, apparent value).
